One compound from ChEMBL document CHEMBL4382192, “Discovery of a potent dual ALK and EGFR T790M inhibitor” (Eur J Med Chem, 2017) can be followed below.

The target in data set [1] is High affinity nerve growth factor receptor (Homo sapiens) (UniProt P04629). As to the kind of experiment: Binding affinity to wild-type human partial length TRKA (G475 to G790 residues) expressed in mammalian expression system assessed as residual binding level at 1 uM by Kinomescan method relative to control.
The target of data set [2] is Calcium/calmodulin-dependent protein kinase kinase 1 (Homo sapiens) (UniProt Q8N5S9). As to the kind of experiment: Binding affinity to wild-type human partial length CAMKK1 (R65 to E414 residues) expressed in bacterial expression system assessed as residual binding level at 1 uM by Kinomescan method relative to control.
The target in data set [3] is Tyrosine-protein kinase receptor Tie-1 (Homo sapiens) (UniProt P35590). Description: Binding affinity to wild-type human partial length TIE1 (T819 to A1138 residues) expressed in bacterial expression system assessed as residual binding level at 1 uM by Kinomescan method relative to control.
Data set [4] deals with Ephrin type-A receptor 4 (Homo sapiens) (UniProt P54764). As to the kind of experiment: Binding affinity to wild-type human partial length EPHA4 (T601 to R897 residues) expressed in bacterial expression system assessed as residual binding level at 1 uM by Kinomescan method relative to control.
In the next data set the target is Insulin receptor (Homo sapiens, UniProt P06213). As to the kind of experiment: Binding affinity to wild-type human partial length INSR (P997 to E1318 residues) expressed in mammalian expression system assessed as residual binding level at 1 uM by Kinomescan method relative to control.
Sequence of Insulin receptor (P06213 28-758 limits assumed): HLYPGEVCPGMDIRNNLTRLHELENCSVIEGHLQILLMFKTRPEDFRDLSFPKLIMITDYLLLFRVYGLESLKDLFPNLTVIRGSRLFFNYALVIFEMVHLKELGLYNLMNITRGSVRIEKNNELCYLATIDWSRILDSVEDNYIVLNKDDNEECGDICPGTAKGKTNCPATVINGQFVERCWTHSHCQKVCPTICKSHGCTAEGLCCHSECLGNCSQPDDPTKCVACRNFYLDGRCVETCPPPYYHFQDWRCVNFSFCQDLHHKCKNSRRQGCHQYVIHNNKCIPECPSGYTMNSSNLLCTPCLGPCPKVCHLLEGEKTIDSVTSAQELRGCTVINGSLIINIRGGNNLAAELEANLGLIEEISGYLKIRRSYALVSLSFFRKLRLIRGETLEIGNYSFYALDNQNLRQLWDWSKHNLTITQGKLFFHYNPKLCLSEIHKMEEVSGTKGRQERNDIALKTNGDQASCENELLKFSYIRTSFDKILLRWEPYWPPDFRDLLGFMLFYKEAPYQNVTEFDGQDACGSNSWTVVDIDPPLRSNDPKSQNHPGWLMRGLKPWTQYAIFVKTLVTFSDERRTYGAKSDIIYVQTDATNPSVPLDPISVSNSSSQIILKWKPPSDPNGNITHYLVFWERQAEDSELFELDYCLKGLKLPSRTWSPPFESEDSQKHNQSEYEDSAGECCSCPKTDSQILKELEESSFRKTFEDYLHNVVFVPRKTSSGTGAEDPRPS
Sequence of Insulin receptor (P06213 763-1382 limits assumed): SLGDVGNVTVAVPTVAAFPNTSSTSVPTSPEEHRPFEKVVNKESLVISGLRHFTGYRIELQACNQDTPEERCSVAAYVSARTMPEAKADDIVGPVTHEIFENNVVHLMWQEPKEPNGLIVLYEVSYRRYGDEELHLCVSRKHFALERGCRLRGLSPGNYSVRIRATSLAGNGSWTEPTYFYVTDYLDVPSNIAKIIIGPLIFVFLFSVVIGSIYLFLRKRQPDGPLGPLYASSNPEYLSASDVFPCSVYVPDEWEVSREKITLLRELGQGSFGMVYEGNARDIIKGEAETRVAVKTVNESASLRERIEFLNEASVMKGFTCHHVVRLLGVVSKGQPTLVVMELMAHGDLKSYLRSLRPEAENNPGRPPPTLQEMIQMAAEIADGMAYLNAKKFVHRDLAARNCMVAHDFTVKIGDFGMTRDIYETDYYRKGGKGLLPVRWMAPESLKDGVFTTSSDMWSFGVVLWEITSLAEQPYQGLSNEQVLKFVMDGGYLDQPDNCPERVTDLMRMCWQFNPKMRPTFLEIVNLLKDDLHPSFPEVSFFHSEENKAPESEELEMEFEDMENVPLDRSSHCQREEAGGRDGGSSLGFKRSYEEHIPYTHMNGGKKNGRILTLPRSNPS
Data set [5] has as its target Interleukin-1 receptor-associated kinase 4 (Homo sapiens) (UniProt Q9NWZ3). Description: Binding affinity to wild-type human partial length IRAK4 (M1 to S460 residues) expressed in mammalian expression system assessed as residual binding level at 1 uM by Kinomescan method relative to control.
Data set [6] addresses Homeodomain-interacting protein kinase 4 (Homo sapiens) (UniProt Q8NE63). As to the kind of experiment: Binding affinity to wild-type human partial length HIPK4 (M1 to V384 residues) expressed in bacterial expression system assessed as residual binding level at 1 uM by Kinomescan method relative to control.
Data set [7] deals with Epidermal growth factor receptor (Homo sapiens), P00533 [UNDEFINED MUTATION]. As to the kind of experiment: Binding affinity to human partial length EGFR L747-S752del/P753S mutant expressed in bacterial expression system assessed as residual binding level at 1 uM by Kinomescan method relative to control. The procedure, abridged: (§1)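 Kinome-wide selectivity panel run by the KINOMEscan method, with the test compound at a single concentration of 1 μM. Wild-type and mutant kinases were profiled in the same screen.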

In data set [8] the target is 5'-AMP-activated protein kinase catalytic subunit alpha-1 (Homo sapiens) (UniProt Q13131). Description: Binding affinity to wild-type human partial length AMPK alpha1 (M1 to E306 residues) expressed in bacterial expression system assessed as residual binding level at 1 uM by Kinomescan method relative to control.
For data set [9], the target named is Calcium/calmodulin-dependent protein kinase type 1 (Homo sapiens) (UniProt Q14012). As to the kind of experiment: Binding affinity to wild-type human full length CAMK1 (M1 to L370 residues) expressed in bacterial expression system assessed as residual binding level at 1 uM by Kinomescan method relative to control.
Sequence of Calcium/calmodulin-dependent protein kinase type 1 (Homo sapiens) (Q14012 whole entry, looked up, the tested form may be a part): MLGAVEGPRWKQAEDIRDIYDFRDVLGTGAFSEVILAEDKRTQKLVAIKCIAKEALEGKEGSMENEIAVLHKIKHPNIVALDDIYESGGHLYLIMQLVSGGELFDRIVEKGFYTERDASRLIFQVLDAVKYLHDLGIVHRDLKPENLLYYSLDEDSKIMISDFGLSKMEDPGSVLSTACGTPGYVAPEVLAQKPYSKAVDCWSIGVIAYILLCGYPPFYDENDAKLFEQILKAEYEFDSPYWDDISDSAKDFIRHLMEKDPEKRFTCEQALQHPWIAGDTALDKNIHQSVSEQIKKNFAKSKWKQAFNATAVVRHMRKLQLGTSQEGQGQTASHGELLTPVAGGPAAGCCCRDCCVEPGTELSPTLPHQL
Data set [10] addresses Cyclin-dependent kinase 11B (Homo sapiens) (UniProt P21127). Description: Binding affinity to wild-type human partial length CDC2L1 (P353 to G692 residues) expressed in bacterial expression system assessed as residual binding level at 1 uM by Kinomescan method relative to control.
For data set [11], the target named is STE20-like serine/threonine-protein kinase (Homo sapiens, UniProt Q9H2G2). Description: Binding affinity to wild-type human partial length SLK (S14 to A307 residues) expressed in bacterial expression system assessed as residual binding level at 1 uM by Kinomescan method relative to control.
The target of data set [12] is Serine/threonine-protein kinase D1 (Homo sapiens) (UniProt Q15139). Description: Binding affinity to wild-type human partial length PRKD1 (G551 to E870 residues) expressed in bacterial expression system assessed as residual binding level at 1 uM by Kinomescan method relative to control.
The target of data set [13] is Mitogen-activated protein kinase 8 (Homo sapiens) (UniProt P45983). Description: Binding affinity to wild-type human full length JNK1 (M1 to Q384 residues) expressed in mammalian expression system assessed as residual binding level at 1 uM by Kinomescan method relative to control. The procedure, abridged:
(§2)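 Single-point kinome-wide KINOMEscan binding panel, test compound at 1 μM, run by the provider's standard protocol.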

The target in data set [14] is RAC-alpha serine/threonine-protein kinase (Homo sapiens) (UniProt P31749). Description: Binding affinity to wild-type human partial length AKT1 expressed in bacterial expression system assessed as residual binding level at 1 uM by Kinomescan method relative to control.
Data set [15] has as its target Phosphatidylinositol 4,5-bisphosphate 3-kinase catalytic subunit delta isoform (Homo sapiens) (UniProt O00329). Description: Binding affinity to wild-type human partial length PIK3CD (R108 to Q1044 residues) expressed in mammalian expression system assessed as residual binding level at 1 uM by Kinomescan method relative to control.
Data set [16] concerns the target Serine/threonine-protein kinase NLK (Homo sapiens) (UniProt Q9UBE8). As to the kind of experiment: Binding affinity to wild-type human full length NLK (M13 to E527 residues) expressed in bacterial expression system assessed as residual binding level at 1 uM by Kinomescan method relative to control. The procedure, abridged: as §2
The target in data set [17] is Wee1-like protein kinase 2 (Homo sapiens) (UniProt P0C1S8). Description: Binding affinity to wild-type human partial length WEE2 (M204 to K492 residues) expressed in bacterial expression system assessed as residual binding level at 1 uM by Kinomescan method relative to control.
Sequence of Wee1-like protein kinase 2 (Homo sapiens) (P0C1S8 whole entry, looked up, the tested form may be a part): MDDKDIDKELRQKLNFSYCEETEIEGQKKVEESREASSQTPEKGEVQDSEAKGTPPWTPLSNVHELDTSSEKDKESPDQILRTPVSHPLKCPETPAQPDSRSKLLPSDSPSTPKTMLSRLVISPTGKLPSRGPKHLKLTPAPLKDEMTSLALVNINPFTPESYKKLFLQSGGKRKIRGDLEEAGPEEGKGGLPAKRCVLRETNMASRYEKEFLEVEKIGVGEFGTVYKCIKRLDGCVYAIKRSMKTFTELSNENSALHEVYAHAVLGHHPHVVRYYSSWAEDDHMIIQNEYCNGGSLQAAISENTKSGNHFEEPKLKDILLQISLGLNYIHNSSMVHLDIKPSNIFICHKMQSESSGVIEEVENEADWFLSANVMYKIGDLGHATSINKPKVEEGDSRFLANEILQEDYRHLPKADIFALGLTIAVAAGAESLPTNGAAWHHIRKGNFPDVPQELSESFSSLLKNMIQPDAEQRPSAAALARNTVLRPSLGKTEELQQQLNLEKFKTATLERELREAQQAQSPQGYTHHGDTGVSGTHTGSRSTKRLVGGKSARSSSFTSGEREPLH
In data set [18] the target is Aurora kinase A (Homo sapiens) (UniProt O14965). As to the kind of experiment: Binding affinity to wild-type human partial length AURKA (E122 to K401 residues) expressed in mammalian expression system assessed as residual binding level at 1 uM by Kinomescan method relative to control.
Sequence of Aurora kinase A (Homo sapiens) (O14965 whole entry, the tested form may be a part): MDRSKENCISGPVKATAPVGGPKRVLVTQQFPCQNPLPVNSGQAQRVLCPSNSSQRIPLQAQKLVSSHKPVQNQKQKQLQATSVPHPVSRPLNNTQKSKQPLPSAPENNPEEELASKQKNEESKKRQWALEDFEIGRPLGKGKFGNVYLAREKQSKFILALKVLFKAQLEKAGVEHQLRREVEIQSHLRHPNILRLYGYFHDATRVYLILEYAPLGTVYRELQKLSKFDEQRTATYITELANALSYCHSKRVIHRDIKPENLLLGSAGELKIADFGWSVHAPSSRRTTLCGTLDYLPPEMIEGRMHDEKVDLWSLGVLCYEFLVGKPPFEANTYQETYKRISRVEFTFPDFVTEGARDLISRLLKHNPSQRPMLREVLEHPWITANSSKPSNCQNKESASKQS
Data set [19] in a line: Drug uptake in mouse lung at 2 mg/kg, iv after 2 hrs. Type of data set: ADME, organism-based. To be noted: read-out: Drug uptake.
For data set [20], the target named is Tyrosine-protein kinase BTK (Homo sapiens) (UniProt Q06187). As to the kind of experiment: Binding affinity to wild-type human full length BTK (M1 to S659 residues) expressed in mammalian expression system assessed as residual binding level at 1 uM by Kinomescan method relative to control.
In data set [21] the target is MAP/microtubule affinity-regulating kinase 3 (Homo sapiens) (UniProt P27448). Description: Binding affinity to wild-type human full length MARK3 (M1 to L729 residues) expressed in bacterial expression system assessed as residual binding level at 1 uM by Kinomescan method relative to control. An outline of the steps:
as §2

The target in data set [22] is Tyrosine-protein kinase ABL2 (Homo sapiens) (UniProt P42684). As to the kind of experiment: Binding affinity to wild-type human ABL2 (A248 to G542 residues) expressed in bacterial expression system assessed as residual binding level at 1 uM by Kinomescan method relative to control. An outline of the steps:
as §1

Sequence of High affinity nerve growth factor receptor (Homo sapiens) (P04629 33-796 limits assumed): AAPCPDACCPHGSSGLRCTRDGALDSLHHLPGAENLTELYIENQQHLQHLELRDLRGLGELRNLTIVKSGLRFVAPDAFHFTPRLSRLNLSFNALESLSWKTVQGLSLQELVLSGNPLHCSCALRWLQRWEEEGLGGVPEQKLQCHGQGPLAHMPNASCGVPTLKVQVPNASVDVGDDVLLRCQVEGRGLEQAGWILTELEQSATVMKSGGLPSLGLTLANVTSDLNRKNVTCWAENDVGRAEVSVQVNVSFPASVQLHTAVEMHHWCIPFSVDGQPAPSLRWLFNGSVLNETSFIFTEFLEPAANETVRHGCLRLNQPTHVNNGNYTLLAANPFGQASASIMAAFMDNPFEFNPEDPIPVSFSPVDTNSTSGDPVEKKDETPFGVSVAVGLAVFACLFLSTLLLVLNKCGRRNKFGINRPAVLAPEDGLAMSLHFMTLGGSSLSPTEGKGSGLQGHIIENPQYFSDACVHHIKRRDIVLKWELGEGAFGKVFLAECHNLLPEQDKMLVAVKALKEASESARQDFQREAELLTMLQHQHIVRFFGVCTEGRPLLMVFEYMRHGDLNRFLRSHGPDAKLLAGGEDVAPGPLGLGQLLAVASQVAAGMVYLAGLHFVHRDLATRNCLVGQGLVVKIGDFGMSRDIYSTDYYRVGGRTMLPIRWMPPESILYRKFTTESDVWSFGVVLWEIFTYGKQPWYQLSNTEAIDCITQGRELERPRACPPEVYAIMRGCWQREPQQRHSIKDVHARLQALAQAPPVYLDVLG
Sequence of MAP/microtubule affinity-regulating kinase 3 (Homo sapiens) (P27448 whole entry, looked up, the tested form may be a part): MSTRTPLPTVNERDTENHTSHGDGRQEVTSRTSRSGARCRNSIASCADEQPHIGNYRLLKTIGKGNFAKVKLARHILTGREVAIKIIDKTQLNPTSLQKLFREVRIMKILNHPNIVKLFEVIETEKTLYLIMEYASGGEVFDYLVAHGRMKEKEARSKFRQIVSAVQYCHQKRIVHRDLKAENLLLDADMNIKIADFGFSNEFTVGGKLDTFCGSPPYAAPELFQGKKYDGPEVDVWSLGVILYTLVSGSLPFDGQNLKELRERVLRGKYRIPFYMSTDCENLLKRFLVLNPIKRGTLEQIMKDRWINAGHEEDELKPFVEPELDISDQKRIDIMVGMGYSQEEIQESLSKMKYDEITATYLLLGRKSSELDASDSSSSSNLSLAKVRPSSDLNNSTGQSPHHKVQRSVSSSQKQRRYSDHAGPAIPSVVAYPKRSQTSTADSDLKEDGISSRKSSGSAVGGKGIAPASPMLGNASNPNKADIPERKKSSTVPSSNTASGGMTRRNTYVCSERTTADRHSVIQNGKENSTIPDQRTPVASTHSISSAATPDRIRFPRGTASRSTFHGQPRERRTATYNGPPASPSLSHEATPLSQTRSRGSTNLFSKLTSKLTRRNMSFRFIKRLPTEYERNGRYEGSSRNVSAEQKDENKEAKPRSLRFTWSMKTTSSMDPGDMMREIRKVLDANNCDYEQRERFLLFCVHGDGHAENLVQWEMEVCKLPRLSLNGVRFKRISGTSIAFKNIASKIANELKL
Sequence of Cyclin-dependent kinase 11B (Homo sapiens) (P21127 whole entry, the tested form may be a part): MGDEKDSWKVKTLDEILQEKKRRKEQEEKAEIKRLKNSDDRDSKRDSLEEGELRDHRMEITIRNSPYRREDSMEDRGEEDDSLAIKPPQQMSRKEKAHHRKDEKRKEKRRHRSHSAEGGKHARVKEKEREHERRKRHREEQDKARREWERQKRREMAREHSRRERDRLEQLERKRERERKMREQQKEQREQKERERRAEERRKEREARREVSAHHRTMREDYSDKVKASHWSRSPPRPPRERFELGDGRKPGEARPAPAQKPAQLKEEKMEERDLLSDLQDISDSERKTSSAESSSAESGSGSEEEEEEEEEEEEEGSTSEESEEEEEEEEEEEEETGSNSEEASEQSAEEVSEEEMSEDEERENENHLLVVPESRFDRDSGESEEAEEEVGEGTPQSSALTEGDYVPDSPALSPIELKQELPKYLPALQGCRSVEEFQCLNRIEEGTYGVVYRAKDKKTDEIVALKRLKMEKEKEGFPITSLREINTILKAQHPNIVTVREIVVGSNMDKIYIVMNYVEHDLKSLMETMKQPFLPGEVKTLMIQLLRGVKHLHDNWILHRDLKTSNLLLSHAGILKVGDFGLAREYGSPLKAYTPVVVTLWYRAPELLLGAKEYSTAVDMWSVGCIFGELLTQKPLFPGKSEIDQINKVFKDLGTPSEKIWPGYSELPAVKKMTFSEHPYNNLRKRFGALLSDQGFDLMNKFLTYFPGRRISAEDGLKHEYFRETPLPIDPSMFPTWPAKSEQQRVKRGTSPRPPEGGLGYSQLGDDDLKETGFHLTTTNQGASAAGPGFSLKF

On to `C=CC(=O)Nc1cc(Nc2ncc(Cl)c(Nc3ccccc3S(=O)(=O)C(C)C)n2)c(OC)cc1N(C)CCN(C)C`, for which the Activity in [1] was 13%; in data set [2], 2.8%; in data set [3], 8.8%; in data set [4] it was 80%; on Insulin receptor it was 0%; in [5], 96%. In addition, the Activity in data set [6] turned out to be 9.4%; in data set [7] it was 0%; in [8] it was 16%; in data set [9], 40%; in data set [10], 75%; in data set [11] it was 0%. Moreover, the Activity worked out at 1.2% in data set [12]; 59% in [13]; 98% in data set [14]; 75% in data set [15]; 55% in data set [16]; 93% in [17]. The Activity in [18] was 4.2%; in [20], 0%; in data set [21], 33%; in [22] it was 50%. The concentration at 2 h in data set [19] stood at 2360 nM.
